From ChEMBL document CHEMBL2321859, “Cytotoxic betulin-derived hydroxypropargylamines trigger apoptosis” (Bioorg Med Chem, 2013)
Converted amounts (≈) assume the structure as drawn. The source made the active and inactive calls. The rule behind the calls is not given here.

Assays:
NIH3T3 = assay: Cytotoxicity against mouse NIH/3T3 cells assessed as cell viability after 96 hrs by SRB assay; assay type: cell-based; conditions: NIH3T3, 96 h
[1] = Cytotoxicity against human 518A2 cells assessed as cell viability after 96 hrs by SRB assay; assay type: functional, cell-based
8505C = assay: Cytotoxicity against human 8505C cells assessed as cell viability after 96 hrs by SRB assay; assay type: functional, cell-based
[2] = Cytotoxicity against human A253 cells assessed as cell viability after 96 hrs by SRB assay; assay type: functional, cell-based
A2780 = assay: Cytotoxicity against human A2780 cells assessed as cell viability after 96 hrs by SRB assay; assay type: functional, cell-based
A549 [3] = assay: Cytotoxicity against human A549 cells assessed as cell viability after 96 hrs by SRB assay; assay type: functional, cell-based
DLD-1 = assay: Cytotoxicity against human DLD1 cells assessed as cell viability after 96 hrs by SRB assay; assay type: functional, cell-based
MCF7 = assay: Cytotoxicity against human MCF7 cells assessed as cell viability after 96 hrs by SRB assay; assay type: functional, cell-based
[4] = Cytotoxicity against human Lipo cells assessed as cell viability after 96 hrs by SRB assay; assay type: functional, cell-based
SW-1736 = assay: Cytotoxicity against human SW1736 cells assessed as cell viability after 96 hrs by SRB assay; assay type: functional, cell-based
[5] = Solubility of the compound in water/DMSO mixture; assay type: physicochemical
Summary of the method: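 Solubility was measured in water/DMSO (95:5, v/v) by HPLC with UV/vis detection.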

A549 [6] = assay: Induction of apoptosis in human A549 cells assessed as cell shrinking by acridine orange/propidium iodide staining; assay type: functional, cell-based
A549 [7] = assay: Cell cycle arrest in human A549 cells assessed as accumulation at G2/M phase by acridine orange/propidium iodide staining; assay type: functional, cell-based
A549 [8] = assay: Induction of apoptosis in human A549 cells assessed as chromatin condensation by acridine orange/propidium iodide staining; assay type: functional, cell-based
A549 [9] = assay: Induction of apoptosis in human A549 cells assessed as DNA fragmentation by DNA laddering assay; assay type: functional, cell-based
Summary of the method: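 DNA fragmentation was checked by DNA laddering in treated human cancer cells, as an indicator of apoptotic cell death.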

A549 [10] = assay: Induction of apoptosis in human A549 cells assessed as membrane blebbing by acridine orange/propidium iodide staining; assay type: functional, cell-based
A549 [11] = assay: Induction of apoptosis in human A549 cells assessed as early apoptotic cells at 10 uM after 6 hrs by annexin V/propidium iodide staining-based FACS flow cytometric analysis relative to control; assay type: functional
Summary of the method: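 A549 cells incubated 6 h with compound, then analysed by FACS annexin V/propidium iodide assay. Phosphatidylserine translocation to the outer membrane was taken as the early-apoptosis marker. Cells were scored as percentage dying by necrosis versus programmed cell death. Betulinic acid and maslinic acid were the reference standards.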

[12] = water/DMSO mixture, read-out: solubility

| Compound | IC50 (NIH3T3) [µM] | IC50 ([1]; Homo sapiens, 518A2, 96 h) [µM] | IC50 (8505C; Homo sapiens, 8505C, 96 h) [µM] | IC50 ([2]; Homo sapiens, A253, 96 h) [µM] | IC50 (A2780; Homo sapiens, A2780, 96 h) [µM] | IC50 (A549 [3]; Homo sapiens, A549, 96 h) [µM] | IC50 (DLD-1; Homo sapiens, DLD-1, 96 h) [µM] | IC50 (MCF7; Homo sapiens, MCF7, 96 h) [µM] | IC50 ([4]; Homo sapiens, Lipo, 96 h) [µM] | IC50 (SW-1736; Homo sapiens, SW-1736, 96 h) [µM] | also measured |
| --- | --- | --- | --- | --- | --- | --- | --- | --- | --- | --- | --- |
| C=C(C)[C@@H]1CC[C@]2([C@H](O)C#CCN3CCNCC3)CC[C@]3(C)[C@H](CC[C@@H]4[C@@]5(C)CC[C@H](OC(C)=O)C(C)(C)[C@@H]5CC[C@]43C)[C@@H]12.Cl | 4 | 5 | 6.9 | 4.6 | 2.7 | 6.5 | 5.2 | 2.5 | 2.7 | 7.7 | solubility [5, 12]: 178 µg/mL |
| C=C(C)[C@@H]1CC[C@]2([C@H](O)C#CCN3CCCC3)CC[C@]3(C)[C@H](CC[C@@H]4[C@@]5(C)CCC(=O)C(C)(C)[C@@H]5CC[C@]43C)[C@@H]12 | 6.4 | 5.6 | 3.4 | 3.4 | 3.6 | 3.5 | 2.6 | 3.1 | 5.6 | 6 | solubility [5, 12]: 182 µg/mL (≈ 332 µM) |
| C=C(C)[C@@H]1CC[C@]2([C@H](O)C#CCN(C)C)CC[C@]3(C)[C@H](CC[C@@H]4[C@@]5(C)CC[C@H](OC(C)=O)C(C)(C)[C@@H]5CC[C@]43C)[C@@H]12.Cl | 5.8 | 7.2 | 6.7 | 6.4 | 4.9 | 11.1 | 12.9 | 3.7 | 8.6 | 6.5 | solubility [5, 12]: 312 µg/mL |
| C=CCN(CC#C[C@@H](O)[C@]12CC[C@@H](C(=C)C)[C@@H]1[C@H]1CC[C@@H]3[C@@]4(C)CC[C@H](OC(C)=O)C(C)(C)[C@@H]4CC[C@@]3(C)[C@]1(C)CC2)CC=C [listing 1 of 2 here] | > 60 | – | – | – | – | > 60 | – | – | 21.8 | – | IC50 ([1]; 518a2): 52 µM; IC50 (8505C; 8505c): 47.9 µM; IC50 ([2]; a253): 32.8 µM; IC50 (A2780; a2780): 12.4 µM; IC50 (DLD-1; dld-1): 44.2 µM; IC50 (MCF7; mcf7): 15.7 µM; IC50 (SW-1736; sw-1736): 30.2 µM |
| C=C(C)[C@@H]1CC[C@]2([C@H](O)C#CCN(C(C)C)C(C)C)CC[C@]3(C)[C@H](CC[C@@H]4[C@@]5(C)CC[C@H](O)C(C)(C)[C@@H]5CC[C@]43C)[C@@H]12 | 6.2 | 6.4 | 5.8 | 8.2 | 5.4 | 8.3 | 9.1 | 8.2 | 10.3 | 4 | – |
| C=C(C)[C@@H]1CC[C@]2([C@H](O)C#CCN(C3CCCCC3)C3CCCCC3)CC[C@]3(C)[C@H](CC[C@@H]4[C@@]5(C)CC[C@H](OC(C)=O)C(C)(C)[C@@H]5CC[C@]43C)[C@@H]12.Cl | > 30 | > 30 | > 30 | > 30 | > 30 | > 30 | > 30 | > 30 | > 30 | > 30 | solubility [5, 12]: 100 µg/mL |
| C=C(C)[C@@H]1CC[C@]2([C@H](O)C#CCN(CCC)CCC)CC[C@]3(C)[C@H](CC[C@@H]4[C@@]5(C)CC[C@H](OC(C)=O)C(C)(C)[C@@H]5CC[C@]43C)[C@@H]12 | > 30 | 21 | 28 | 15.2 | 12 | 25.9 | 20.7 | 16.5 | 24.2 | 7.5 | – |
| C=C(C)[C@@H]1CC[C@]2([C@H](O)C#CCN3CCCCCC3)CC[C@]3(C)[C@H](CC[C@@H]4[C@@]5(C)CC[C@H](OC(C)=O)C(C)(C)[C@@H]5CC[C@]43C)[C@@H]12 | 17 | 22.4 | 32.3 | 20.1 | 14.4 | 47 | 40.8 | 13.5 | > 30 | 32.3 | – |
| C#C[C@H](O)[C@]12CC[C@@H](C(=C)C)[C@@H]1[C@H]1CC[C@@H]3[C@@]4(C)CC[C@H](OC(C)=O)C(C)(C)[C@@H]4CC[C@@]3(C)[C@]1(C)CC2 | 32.3 | 32.5 | 22.9 | 16.5 | 9.3 | 42.2 | > 30 | 20.5 | 28.9 | 23 | – |
| C=C(C)[C@@H]1CC[C@]2([C@@H](O)C#CCN(CCC)CCC)CC[C@]3(C)[C@H](CC[C@@H]4[C@@]5(C)CC[C@H](OC(C)=O)C(C)(C)[C@@H]5CC[C@]43C)[C@@H]12.CI | 6.8 | 4.6 | 4.1 | 3.5 | 2.3 | 4.5 | 4.8 | 3.2 | 4.3 | 3.2 | Activity (A549 [6]): Active; Activity (A549 [7]): Active; Activity (A549 [8]): Active; Activity (A549 [9]): Active; Activity (A549 [10]): Active; Activity (A549 [11]): >90% |
| C=C(C)[C@@H]1CC[C@]2([C@@H](O)C#CCN(Cc3ccccc3)Cc3ccccc3)CC[C@]3(C)[C@H](CC[C@@H]4[C@@]5(C)CC[C@H](OC(C)=O)C(C)(C)[C@@H]5CC[C@]43C)[C@@H]12 | > 70 | > 30 | > 30 | > 70 | > 70 | > 70 | > 70 | 27.2 | > 70 | > 70 | – |
| C#C[C@H](O)[C@]12CC[C@@H](C(=C)C)[C@@H]1[C@H]1CC[C@@H]3[C@@]4(C)CC[C@H](O)C(C)(C)[C@@H]4CC[C@@]3(C)[C@]1(C)CC2 | 10.5 | 15.1 | 16.1 | 14.1 | 9.7 | 20.4 | 21.9 | 11.9 | 12.9 | 13 | – |
| C=CCN(CC#C[C@@H](O)[C@]12CC[C@@H](C(=C)C)[C@@H]1[C@H]1CC[C@@H]3[C@@]4(C)CC[C@H](OC(C)=O)C(C)(C)[C@@H]4CC[C@@]3(C)[C@]1(C)CC2)CC=C [listing 2 of 2 here] | – | > 60 | > 60 | 43.1 | 18.2 | – | 57.6 | 31.1 | – | 48 | IC50 (A549 [3]; a549): > 30 µM; IC50 ([4]; lipo): 17 µM |
| C=C(C)[C@@H]1CC[C@]2([C@@H](O)C#CCN3CCCC3)CC[C@]3(C)[C@H](CC[C@@H]4[C@@]5(C)CC[C@H](OC(C)=O)C(C)(C)[C@@H]5CC[C@]43C)[C@@H]12 | 14.5 | 12.1 | 11.1 | 10.4 | 8.3 | 12 | 18.8 | 7.7 | 11.6 | 20 | – |
| C=C(C)[C@@H]1CC[C@]2([C@H](O)C#CCN3CCSCC3)CC[C@]3(C)[C@H](CC[C@@H]4[C@@]5(C)CC[C@H](OC(C)=O)C(C)(C)[C@@H]5CC[C@]43C)[C@@H]12 | 8.8 | 9.3 | 2 | 7.5 | 4.3 | 16.3 | 19 | 3.8 | 3.5 | 3.7 | – |
| C=C(C)[C@@H]1CC[C@]2(C(=O)O)CC[C@]3(C)[C@H](CC[C@@H]4[C@@]5(C)CC[C@H](O)C(C)(C)[C@@H]5CC[C@]43C)[C@@H]12 [BETULINIC ACID] | 10 | – | – | – | 11 | – | – | – | 9.7 | – | solubility ([5]; buffer): 166 µg/mL (≈ 363 µM) |
| C=C(C)[C@@H]1CC[C@]2([C@@H](O)CCCN(C(C)C)C(C)C)CC[C@]3(C)[C@H](CC[C@@H]4[C@@]5(C)CC[C@H](O)C(C)(C)[C@@H]5CC[C@]43C)[C@@H]12 | 1.7 | 2.1 | 2.3 | 1.8 | 1.6 | 2.2 | 2.3 | 0.7 | 2.3 | 1.7 | Activity (A549 [6]): Active; Activity (A549 [7]): Active; Activity (A549 [8]): Active; Activity (A549 [9]): Active; Activity (A549 [10]): Active; Activity (A549 [11]): >90% |
| C#C[C@H](O)[C@]12CC[C@@H](C(=C)C)[C@@H]1[C@H]1CC[C@@H]3[C@@]4(C)CCC(=O)C(C)(C)[C@@H]4CC[C@@]3(C)[C@]1(C)CC2 | > 35 | 22.4 | 16.7 | 13.4 | 9.8 | 21.2 | 19 | 17.1 | 21.7 | 18.4 | – |
